ChEMBL document CHEMBL1152831, “Synthesis and pharmacological screening of derivatives of isoxazolo[4,5-d]pyrimidine” (2008)

Tests used:
Assay type in all cases: functional
CCRF-CEM = experiment: Antitumor activity against human CCRF-CEM cells
K562 = experiment: Antitumor activity against human K562 cells
MOLT-4 = experiment: Antitumor activity against human MOLT4 cells
HOP-92 = experiment: Antitumor activity against human HOP92 cells
NCI-H522 = experiment: Antitumor activity against human NCI-H522 cells
HCC 2998 = experiment: Antitumor activity against human HCC2998 cells
HCT-15 = experiment: Antitumor activity against human HCT15 cells
SF-539 = experiment: Antitumor activity against human SF539 cells
U-251 = experiment: Antitumor activity against human U251 cells
LOX IMVI = experiment: Antitumor activity against human LOXIMVI cells
SK-MEL-2 = experiment: Antitumor activity against human SK-MEL-2 cells
CAKI-1 = experiment: Antitumor activity against human Caki1 cells
Mus musculus [1] = experiment: Effect on humoral immune response in sheep red blood cells-immunized CBA mouse spleen assessed as number of antibody forming unit per 10^6 viable cells at 10 ug, ip by local hemolysis assay
In short: (§1)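 Male and female CBA mice, 12 weeks old, immunized i.p. with 0.2 mL of 5% SRBC in 0.9% NaCl. Compounds (DMSO stock diluted in saline) were given i.p. 2 h later; controls received saline or diluted DMSO. Spleens were taken on day 4 and antibody-forming cells counted by local hemolysis assay per 10⁶ viable splenocytes. Mean of 5 mice per group ±SE, t-test.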

Mus musculus [2] = experiment: Effect on humoral immune response in sheep red blood cells-immunized CBA mouse spleen assessed as number of antibody forming unit per 10^6 viable cells at 100 ug, ip by local hemolysis assay; in short: as §1
Mus musculus [3] = experiment: Effect on delayed type hypersensitivity in sheep red blood cells-immunized CBA mouse assessed as foot-pad edema at 10 ug, ip
In short: (§2)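 Male and female CBA mice, 12 weeks old, sensitized i.v. with 10⁵ SRBCs in 0.2 mL. Compounds were dissolved in DMSO, then diluted in 0.9% NaCl, and given i.p. 2 h later. Controls received saline or diluted DMSO. On day 4, 10⁸ SRBCs in 0.05 mL were injected into the hind footpads. Footpad edema was measured by callipers 24 h later, minus the naive-mouse background. Mean ±SE, t-test.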

Splenocyte [4] = experiment: Effect on cancavalin-A-induced proliferation in mouse splenocytes at 1 ug/ml assessed as proliferation rate by MTT assay
In short: (§3)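 Splenocytes from CBA mice were pressed through a screen into Hank's medium. Erythrocytes were lysed with 0.83% NH4Cl, cells washed twice and passed through cotton wool to remove dead cells. They were resuspended in RPMI 1640 with 10% FCS, L-glutamine, pyruvate and antibiotics. 2×10⁵ cells per well, Con A at 2.5 final, compounds across 0.1–10. After 3 days, MTT read as OD 550/630 nm. Mean of quadruplicate wells ±SE, Student's t-test.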

Splenocyte [5] = experiment: Effect on cancavalin-A-induced proliferation in mouse splenocytes at 0.1 ug/ml assessed as proliferation rate by MTT assay; in short: as §3
Splenocyte [6] = experiment: Effect on cancavalin-A-induced proliferation in mouse splenocytes at 10 ug/ml assessed as proliferation rate by MTT assay; in short: as §3
Mus musculus [7] = experiment: Effect on delayed type hypersensitivity in sheep red blood cells-immunized CBA mouse assessed as foot-pad edema at 100 ug, ip; in short: as §2
[8] = read-out: Log10GI50 (converted)
[9] = read-out: Log10LC50 (converted)

Molecule `Nc1c(-c2nnco2)noc1C(=O)c1ccccc1` has a GI50 (CCRF-CEM; [8]) of 18.2 µM, a CC50 (CCRF-CEM; [9]) greater than 100 µM and a TGI (CCRF-CEM; read-out: Log10TGI (converted)) greater than 100 µM. The GI50 (K562; [8]) was 57.5 µM, the CC50 (K562; [9]) was greater than 100 µM and the TGI (K562; read-out: Log10TGI (converted)) was greater than 100 µM. For the same molecule, the GI50 (MOLT-4; [8]) was 56.2 µM, the CC50 (MOLT-4; [9]) was greater than 100 µM and the TGI (MOLT-4; read-out: Log10TGI (converted)) was greater than 100 µM. The GI50 (HOP-92; [8]) was 30.9 µM, the CC50 (HOP-92; [9]) was greater than 100 µM and the TGI (HOP-92; read-out: Log10TGI (converted)) was 97.7 µM. For the same molecule, the GI50 (NCI-H522; [8]) was 33.9 µM, the CC50 (NCI-H522; [9]) was greater than 100 µM and the TGI (NCI-H522; read-out: Log10TGI (converted)) was greater than 100 µM. For the same molecule, the GI50 (HCC 2998; [8]) was 26.9 µM, the CC50 (HCC 2998; [9]) was greater than 100 µM and the TGI (HCC 2998; read-out: Log10TGI (converted)) was 95.5 µM. It also gave a GI50 (HCT-15; [8]) of 29.5 µM, a CC50 (HCT-15; [9]) greater than 100 µM and a TGI (HCT-15; read-out: Log10TGI (converted)) greater than 100 µM. The GI50 (SF-539; [8]) was 2.75 µM, the CC50 (SF-539; [9]) was 64.6 µM and the TGI (SF-539; read-out: Log10TGI (converted)) was 22.4 µM. The GI50 (U-251; [8]) was 16.2 µM, the CC50 (U-251; [9]) was greater than 100 µM and the TGI (U-251; read-out: Log10TGI (converted)) was 69.2 µM. It also gave a GI50 (LOX IMVI; [8]) of 28.8 µM, a CC50 (LOX IMVI; [9]) greater than 100 µM and a TGI (LOX IMVI; read-out: Log10TGI (converted)) greater than 100 µM. For the same molecule, the GI50 (SK-MEL-2; [8]) was 33.1 µM, the CC50 (SK-MEL-2; [9]) was greater than 100 µM and the TGI (SK-MEL-2; read-out: Log10TGI (converted)) was greater than 100 µM. It also gave a GI50 (CAKI-1; [8]) of 21.9 µM, a CC50 (CAKI-1; [9]) greater than 100 µM and a TGI (CAKI-1; read-out: Log10TGI (converted)) greater than 100 µM.

Work on `C/C=C/C[C@@H](C)[C@@H](O)[C@H]1C(=O)N[C@@H](CC)C(=O)N(C)CC(=O)N(C)[C@@H](CC(C)C)C(=O)N[C@@H](C(C)C)C(=O)N(C)[C@@H](CC(C)C)C(=O)N[C@@H](C)C(=O)N[C@H](C)C(=O)N(C)[C@@H](CC(C)C)C(=O)N(C)[C@@H](CC(C)C)C(=O)N(C)[C@@H](C(C)C)C(=O)N1C` [CYCLOSPORINE] yielded an Activity (Mus musculus [1]) of 1617, an Activity (Mus musculus [2]) of 953 and an Activity (Mus musculus [3]) of 6.1. It also gave an OD (Splenocyte [4]) of 0.046, an OD (Splenocyte [5]) of 0.07 and an OD (Splenocyte [6]) of 0.001.

Molecule `Cc1nc(-c2ccccc2)c2onc(-c3nnc(C(=O)NCc4cccnc4)o3)c2n1` has an Activity (Mus musculus [1]) of 1660, an Activity (Mus musculus [2]) of 545 and an Activity (Mus musculus [3]) of 5.9. The Activity (Mus musculus [7]) was 3.5, the OD (Splenocyte [4]) was 0.479 and the OD (Splenocyte [5]) was 0.483. It also gave an OD (Splenocyte [6]) of 0.482.

With `Nc1c(-c2nnc(C(=O)NCc3ccncc3)o2)noc1C(=O)c1ccccc1` the Activity (Mus musculus [1]) was 1361, the Activity (Mus musculus [2]) was 574 and the Activity (Mus musculus [3]) was 7.9. The Activity (Mus musculus [7]) was 4.9, the OD (Splenocyte [4]) was 0.401 and the OD (Splenocyte [5]) was 0.442. For the same molecule, the OD (Splenocyte [6]) was 0.371.
